Test results from ChEMBL document CHEMBL1133671, “Synthesis and SAR of new 5-phenyl-3-ureido-1,5-benzodiazepines as cholecystokinin-B receptor antagonists” (J Med Chem, 2000).
pKi: −log10 of the molar value.

Tests used:
[1] = target: T1, Cholecystokinin receptor type A (Rattus norvegicus, UniProt P30551); test: In vitro inhibition of binding of [3H]pCCK-8 against Cholecystokinin type A receptor of rat pancreatic membranes; format: cell membranes, Membrane
T1 sequence (P30551 whole entry): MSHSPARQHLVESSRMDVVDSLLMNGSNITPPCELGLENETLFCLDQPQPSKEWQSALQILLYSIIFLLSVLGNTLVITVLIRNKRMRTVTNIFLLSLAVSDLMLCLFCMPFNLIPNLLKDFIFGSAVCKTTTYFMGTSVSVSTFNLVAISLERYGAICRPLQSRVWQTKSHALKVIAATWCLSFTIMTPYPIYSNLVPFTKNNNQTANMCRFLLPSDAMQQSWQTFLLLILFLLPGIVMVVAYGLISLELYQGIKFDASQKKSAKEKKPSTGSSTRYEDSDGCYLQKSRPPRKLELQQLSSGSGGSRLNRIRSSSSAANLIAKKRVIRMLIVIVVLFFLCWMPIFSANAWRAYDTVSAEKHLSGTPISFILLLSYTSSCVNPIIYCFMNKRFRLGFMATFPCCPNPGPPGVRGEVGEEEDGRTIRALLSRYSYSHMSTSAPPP
Method in brief: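 Radioligand displacement of [3H]CCK-8S from membranes: rat pancreas for the CCK-A receptor and guinea-pig cerebral cortex for the CCK-B receptor, using slightly modified published methods. Values are means of n experiments.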

Cavia porcellus = species: Cavia porcellus; test: Selectivity factor between CCK-B and CCK-A receptors

| SMILES | pKi [1] | Ratio (Cavia porcellus) |
| --- | --- | --- |
| CN(C)c1cccc(NC(=O)NC2C(=O)N(CCC34C[C@H]5C[C@@H](C3)C[C@@H](C4)C5)c3ccccc3N(c3ccccc3)C2=O)c1 (stereo partly drawn) | 6.53 | 22 |
| CN(C)c1ccc(NC(=O)NC2C(=O)N(CCC3CCCC3)c3ccccc3N(c3ccccc3F)C2=O)cc1 (racemic) | 6.18 | 141 |
| CC(O)C(O)Nc1cccc(NC(=O)NC2C(=O)N(CC34C[C@H]5C[C@@H](C3)C[C@@H](C4)C5)c3ccccc3N(c3ccccc3)C2=O)c1 (mixture of isomers) [listing 1 of 2 here] |  | 575 |
| O=C(Nc1ccccc1)NC1C(=O)N(CC23C[C@H]4C[C@@H](C2)C[C@@H](C3)C4)c2ccccc2N(c2ccccc2)C1=O (single isomer, unassigned; (-)) | 6.32 |  |
| O=C(O)CCCOc1ccc(NC(=O)NC2C(=O)N(CC34C[C@H]5C[C@@H](C3)C[C@@H](C4)C5)c3ccccc3N(c3ccccc3)C2=O)cc1 (single isomer, unassigned; (+)) | < 5.00 | > 2630 |
| O=C(Nc1ccccc1)NC1C(=O)N(CC2[C@H]3C[C@@H]4C[C@@H](C[C@H]2C4)C3)c2ccccc2N(c2ccccc2)C1=O (mixture of isomers) | 7.08 | 48 |
| CN(C)c1cccc(NC(=O)NC2C(=O)N(c3ccccc3)c3ccccc3N(C3CC4CCC3C4)C2=O)c1 (stereo not drawn) | 7.35 | 40 |
| O=C(Nc1cccc([N+](=O)[O-])c1)NC1C(=O)N(CC23C[C@H]4C[C@@H](C2)C[C@@H](C3)C4)c2ccccc2N(c2ccccc2)C1=O (mixture of isomers) | 6.52 | 158 |
| CN(C)c1cccc(NC(=O)NC2C(=O)N(CCC3CCCC3)c3ccccc3N(c3ccccc3F)C2=O)c1 (racemic) | 7.32 | 71 |
| O=C(Nc1ccc(Br)cc1)NC1C(=O)N(CC23C[C@H]4C[C@@H](C2)C[C@@H](C3)C4)c2ccccc2N(c2ccccc2)C1=O (stereo partly drawn) | 5.46 | 2460 |
| CC(=O)Nc1cccc(NC(=O)NC2C(=O)N(CC34C[C@H]5C[C@@H](C3)C[C@@H](C4)C5)c3ccccc3N(c3ccccc3)C2=O)c1 (stereo partly drawn) | 5.82 | 591 |
| CSc1cccc(NC(=O)NC2C(=O)N(CCC(C)(C)C)c3ccccc3N(c3ccccc3)C2=O)c1 (racemic) | 8.13 | 15 |
| O=C(Nc1cccc(C(=O)OCCN2CCOCC2)c1)NC1C(=O)N(CC23C[C@H]4C[C@@H](C2)C[C@@H](C3)C4)c2ccccc2N(c2ccccc2)C1=O (single isomer, unassigned; (+)) | 6.47 | 603 |
| CCOC(=O)c1cccc(NC(=O)NC2C(=O)N(CC34C[C@H]5C[C@@H](C3)C[C@@H](C4)C5)c3ccccc3N(c3ccccc3)C2=O)c1 (mixture of isomers) | 6.09 | 275 |
| CC(C)CCN1C(=O)C(NC(=O)Nc2cccc(N(C)C)c2)C(=O)N(c2ccccc2F)c2ccccc21 (single isomer, unassigned; (-)) [listing 1 of 2 here] | 7.14 |  |
| O=C(Nc1cccc(C2N=NN=N2)c1)NC1C(=O)N(c2ccccc2)c2ccccc2N(C2[C@H]3C[C@@H]4C[C@@H](C[C@H]2C4)C3)C1=O (stereo partly drawn) | 7.01 | 47 |
| CC(C)(C)CCN1C(=O)C(NC(=O)Nc2cccc(OC(F)(F)F)c2)C(=O)N(c2ccccc2)c2ccccc21 (racemic) | 6.95 | 38 |
| O=C(Nc1cccc(C2N=NN=N2)c1)NC1C(=O)N(CCC2CCCC2)c2ccccc2N(c2ccccc2F)C1=O (racemic) | 6.92 | 468 |
| O=C(Nc1cccc(Br)c1)NC1C(=O)N(CC23C[C@H]4C[C@@H](C2)C[C@@H](C3)C4)c2ccccc2N(c2ccccc2)C1=O (mixture of isomers) | 6.72 |  |
| CSc1cccc(NC(=O)NC2C(=O)N(CCC34C[C@H]5C[C@@H](C3)C[C@@H](C4)C5)c3ccccc3N(c3ccccc3)C2=O)c1 (stereo partly drawn) | 6.60 | 4 |
| CC(C)Cn1nnc(-c2cccc(NC(=O)NC3C(=O)N(CCC(C)(C)C)c4ccccc4N(c4ccccc4)C3=O)c2)n1 (racemic) | 7.31 | 20 |
| O=C(Nc1cccc(CO)c1)NC1C(=O)N(CC23C[C@H]4C[C@@H](C2)C[C@@H](C3)C4)c2ccccc2N(c2ccccc2)C1=O (single isomer, unassigned; (+)) | 5.67 | 12000 |
| O=C(Nc1cccc(C(=O)O)c1)NC1C(=O)N(CC23C[C@H]4C[C@@H](C2)C[C@@H](C3)C4)c2ccccc2N(c2ccccc2)C1=O (mixture of isomers) | 6.20 | 646 |
| CC(O)C(O)Nc1cccc(NC(=O)NC2C(=O)N(CC34C[C@H]5C[C@@H](C3)C[C@@H](C4)C5)c3ccccc3N(c3ccccc3)C2=O)c1 (single isomer, unassigned; (+)) [listing 1 of 2 here] | 5.13 |  |
| O=C(Nc1ccccc1)NC1C(=O)N(CCC2CCCC2)c2ccccc2N(c2ccccc2F)C1=O (racemic) | 7.00 | 138 |

| SMILES | pKi [1] | Ratio (Cavia porcellus) |
| --- | --- | --- |
| CC(C)CCN1C(=O)C(NC(=O)Nc2cccc(N(C)C)c2)C(=O)N(c2ccccc2F)c2ccccc21 (single isomer, unassigned; (+)) [listing 1 of 2 here] |  | 933 |
| CSc1cccc(NC(=O)NC2C(=O)N(CCC(C)(C)C)c3ccccc3N(c3ccccc3F)C2=O)c1 (racemic) | 7.93 | 16 |
| CC(C)(C)CCN1C(=O)C(NC(=O)Nc2cccc(C#N)c2)C(=O)N(c2ccccc2)c2ccccc21 (stereo not drawn) | 7.01 | 151 |
| CC(C)CCN1C(=O)C(NC(=O)Nc2cccc(N(C)C)c2)C(=O)N(c2ccccc2F)c2ccccc21 (single isomer, unassigned; (+)) [listing 2 of 2 here] | 6.70 |  |
| CC(O)C(O)Nc1cccc(NC(=O)NC2C(=O)N(CC34C[C@H]5C[C@@H](C3)C[C@@H](C4)C5)c3ccccc3N(c3ccccc3)C2=O)c1 (mixture of isomers) [listing 2 of 2 here] | 6.20 |  |
| O=C(Nc1cccc(Cl)c1)NC1C(=O)N(c2ccccc2)c2ccccc2N(C2CC3CCC2C3)C1=O (stereo not drawn) | 7.32 | 28 |
| CN(C)c1cccc(NC(=O)NC2C(=O)N(CC34C[C@H]5C[C@@H](C3)C[C@@H](C4)C5)c3ccccc3N(c3ccccc3)C2=O)c1 (mixture of isomers) | 6.35 | 398 |
| O=C(Nc1ccccc1)NC1C(=O)N(CCC23C[C@H]4C[C@@H](C2)C[C@@H](C3)C4)c2ccccc2N(c2ccccc2)C1=O (mixture of isomers) | 6.66 | 6 |
| CN(C)c1cccc(NC(=O)NC2C(=O)N(c3ccccc3)c3ccccc3N(C3[C@H]4C[C@@H]5C[C@@H](C[C@H]3C5)C4)C2=O)c1 (stereo partly drawn) | 6.85 | 60 |
| CCOC(=O)CCCOc1ccc(NC(=O)NC2C(=O)N(CC34C[C@H]5C[C@@H](C3)C[C@@H](C4)C5)c3ccccc3N(c3ccccc3)C2=O)cc1 (single isomer, unassigned; (+)) | < 5.00 | > 1900 |
| CC(C)CCN1C(=O)C(NC(=O)Nc2cccc(N(C)C)c2)C(=O)N(c2ccccc2F)c2ccccc21 (racemic) [listing 1 of 2 here] |  | 501 |
| CN(C)c1cccc(NC(=O)NC2C(=O)N(CCC(C)(C)C)c3ccccc3N(c3ccccc3F)C2=O)c1 (racemic) | 7.71 | 32 |
| CC(O)C(O)Nc1cccc(NC(=O)NC2C(=O)N(CC34C[C@H]5C[C@@H](C3)C[C@@H](C4)C5)c3ccccc3N(c3ccccc3)C2=O)c1 (single isomer, unassigned; (+)) [listing 2 of 2 here] |  | 11000 |
| Nc1cccc(NC(=O)NC2C(=O)N(CC34C[C@H]5C[C@@H](C3)C[C@@H](C4)C5)c3ccccc3N(c3ccccc3)C2=O)c1 (single isomer, unassigned; (+)) | 5.39 | 13800 |
| CC(C)CCN1C(=O)C(NC(=O)Nc2cccc(N(C)C)c2)C(=O)N(c2ccccc2F)c2ccccc21 (racemic) [listing 2 of 2 here] | 6.90 |  |
| CC(C)C(C)CN1C(=O)C(NC(=O)Nc2ccccc2)C(=O)N(c2ccccc2)c2ccccc21 (racemic) | 6.91 | 110 |
| O=C(Nc1ccccc1)NC1C(=O)N(CCc2ccccc2)c2ccccc2N(c2ccccc2)C1=O (racemic) | 6.57 | 32 |
| CC(C)CCN1C(=O)C(NC(=O)Nc2ccccc2)C(=O)N(c2ccccc2F)c2ccccc21 (racemic) | 6.71 | 25 |
| CC(C)CCN1C(=O)C(NC(=O)Nc2cccc(N(C)C)c2)C(=O)N(c2ccccc2F)c2ccccc21 (single isomer, unassigned; (-)) [listing 2 of 2 here] |  | 39 |
| CSc1cccc(NC(=O)NC2C(=O)N(CCC(C)C)c3ccccc3N(c3ccccc3F)C2=O)c1 (racemic) | 7.44 | 110 |
| O=C(Nc1ccc(O)cc1)NC1C(=O)N(CC23C[C@H]4C[C@@H](C2)C[C@@H](C3)C4)c2ccccc2N(c2ccccc2)C1=O (single isomer, unassigned; (+)) | 4.69 | 30900 |
| CC(C)(C)CCN1C(=O)C(NC(=O)Nc2ccccc2)C(=O)N(c2ccccc2)c2ccccc21 (racemic) | 6.95 | 166 |
| CC(C)(C)CCN1C(=O)C(NC(=O)Nc2ccccc2)C(=O)N(c2ccccc2F)c2ccccc21 (racemic) | 7.15 | 74 |
| O=Cc1cccc(NC(=O)NC2C(=O)N(CC34C[C@H]5C[C@@H](C3)C[C@@H](C4)C5)c3ccccc3N(c3ccccc3)C2=O)c1 (stereo partly drawn) | 5.95 | 1180 |
| O=C(Nc1cccc(O)c1)NC1C(=O)N(CC23C[C@H]4C[C@@H](C2)C[C@@H](C3)C4)c2ccccc2N(c2ccccc2)C1=O (single isomer, unassigned; (+)) | 5.80 | 550 |
